# Screening data: PubChem BioAssay, Sanford-Burnham Center for Chemical Genomics
# A selection: hits, their analogues and other compounds. The true share with any hit is near 3%.
# SENP7 block: SENP7 protease inhibition; Q9BQF6; recombinant SENP7, Z-RLRGG-aminoluciferin luminescence, 40 min; inhibition, % at 5 µM; hit rate 1.5% among 330,000; AID 434973;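 active = inhibition above about 50% at the single test dose, limit read from the data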;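 note: plate controls were DMSO with enzyme for no effect and no enzyme buffer wells for full effect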
# SENP8 block-1: SENP8 protease inhibition; purified SENP8, Z-RLRGG-aminoluciferin cleavage, luminescence; inhibition, % at 10 µM; hit rate 1.2% among 330,000; AID 2540; in the data active = inhibition above about 50%
# Target sequence (Q96LD8 whole entry, looked up): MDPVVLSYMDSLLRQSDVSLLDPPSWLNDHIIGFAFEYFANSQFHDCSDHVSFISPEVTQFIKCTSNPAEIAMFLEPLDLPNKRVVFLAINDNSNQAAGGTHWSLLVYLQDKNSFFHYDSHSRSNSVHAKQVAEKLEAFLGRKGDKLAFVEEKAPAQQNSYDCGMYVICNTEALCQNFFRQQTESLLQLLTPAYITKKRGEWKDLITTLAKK
# SENP8 block-2: inhibitors of human SENP8 protease; inhibition, % at 20 µM; recombinant SENP8, Nedd8 substrate fluorescence; AID 602440; Q96LD8; hit rate 0.64% among 360,000; in the data active = inhibition mostly above about 40%, no sharp cut-off; inactive = mostly below about 27%
# Apaf1 inhib: human Apaf-1 inhibition. O14727. reconstituted apoptosome caspase-3 activity, DEVD-Rh110 fluorescence. inhibition, % at 20 µM. hit rate 0.71% among 330,000. AID 489030; active = inhibition of at least 40% at 20 µM;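 note: plate controls were DMSO wells for no effect and DEVD-CHO caspase inhibitor wells for full effect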
#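 Material: reconstituted apoptosome with Apaf-1, cytochrome c, caspase-9, procaspase-3, dATP / Buffer or medium: pH 7.5 Hepes buffer with CHAPS, BSA, DTT / Also added: cytochrome c with DEVD-Rh110 / Schedule: compound with Apaf-1, dATP, procaspase-3 30 min, then 50 min reaction, room temperature / Technique: rhodamine 110 fluorescence at Ex 480/Em 540 nm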
# UBC13 inh: inhibitors of human UBC13 polyubiquitin chain formation; P61088; TR-FRET; inhibition, % at 20 µM; hit rate 0.47% among 330,000; AID 485273; in the data active = inhibition above about 45%, passing the limit was not always enough
# Target sequence (P61088 whole entry, looked up): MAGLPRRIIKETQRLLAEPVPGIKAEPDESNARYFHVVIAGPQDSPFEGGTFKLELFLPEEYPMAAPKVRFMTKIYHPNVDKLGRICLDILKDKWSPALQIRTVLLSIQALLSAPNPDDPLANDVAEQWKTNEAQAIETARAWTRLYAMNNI
# SENP6 inh: blocks the human protease SENP6. Q9GZR1. Recombinant SENP6 catalytic domain, aminoluciferin luminescence. inhibition, % at 10 µM. hit rate 1.8% among 330,000. AID 2599;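 active = inhibition above about 50% at the single tested dose, limit read from the data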;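 note: plate controls were DMSO wells with enzyme for no effect and DMSO wells lacking enzyme for full effect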
# SENP8 confirm: human SENP8 inhibition, confirmed; hit rate 40% among 6,200; inhibition, % at 12.5 µM; AID 488912; Recombinant SENP8, Z-RLRGG-aminoluciferin luminescence, 60 min; shares compounds with SENP7 block;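 active = mean inhibition across replicates above about 50%, limit read from the data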
# SENP6 confirm: confirmation of human SENP6 protease inhibitors. shares compounds with SENP7 block. recombinant SENP6, Z-RLRGG-aminoluciferin luminescence. inhibition, % at 12.5 µM. hit rate 58% among 6,200. AID 488915
# SENP7 confirm: confirmation of human SENP7 protease inhibitors. shares compounds with SENP7 block. recombinant SENP7, Z-RLRGG-aminoluciferin luminescence, 40 min. inhibition, % at 12.5 µM. hit rate 69% among 6,200. AID 488917
# Casp3 SENP sel: inhibits human caspase-3 in SENP selectivity test; purified caspase-3, Z-DEVD-aminoluciferin luminescence, 60 min; hit rate 60% among 6,200; inhibition, % at 12.5 µM; shares compounds with SENP7 block; AID 488918;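 active = mean inhibition above about 50%, limit read from the data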;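 note: plate controls were enzyme with DMSO for no effect and wells without caspase-3 for full effect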
# Target sequence (P42574 28-227 limits assumed): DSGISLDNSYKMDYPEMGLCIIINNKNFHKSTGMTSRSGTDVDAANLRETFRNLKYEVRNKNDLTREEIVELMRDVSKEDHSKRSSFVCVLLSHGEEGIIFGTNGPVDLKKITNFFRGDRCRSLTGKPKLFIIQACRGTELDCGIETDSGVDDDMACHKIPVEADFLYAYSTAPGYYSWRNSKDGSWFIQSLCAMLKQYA
# SENP luc ctr: counter-screen for SENP inhibitors: luminescence interference; hit rate 39% among 6,200; inhibition, % at 12.5 µM; shares compounds with SENP7 block; Pre-incubated SENP8/Z-RLRGG-aminoluciferin, luciferase luminescence interference; AID 488919;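 active = mean inhibition above about 50% when retested at one dose, limit read from the data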;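 note: plate controls were DMSO wells with completed reaction for no effect and substrate without enzyme for full effect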
# * marks the source's active call; other numbers are inactive results; nt = not tested or not shown.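 Rule for the calls, unless noted: active = mean inhibition above about 50% in the one-dose retest (limit read from the data); inactive = the rest.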
SMILES,SENP7 block,SENP8 block-1,SENP8 block-2,Apaf1 inhib,UBC13 inh,SENP6 inh,SENP8 confirm,SENP6 confirm,SENP7 confirm,Casp3 SENP sel,SENP luc ctr
N#CCSc1ccccc1NC(=O)COC(=O)C1CCN(C(=O)c2ccc(Cl)cc2)CC1,nt,nt,17,nt,nt,nt,nt,nt,nt,nt,nt
COc1ccc(C2=NN(CN3C(=O)C(=O)c4ccccc43)C(c3ccc(Br)cc3)C2)cc1 (centres undefined),81*,-5,5,8,-2,-10,-12,-8,2,4,0
Clc1ccc(/C=N/Nc2ccccn2)cc1,69*,52*,7,-2,-9,13,4,54*,72*,51*,9
Brc1ccc(-c2nnc(-c3ccc4c(c3)OCO4)o2)o1,61*,-9,-277,1,-2,35,7,8,20,39,15
Cc1ccc(C(=O)NNC(=S)Nc2cccc3ccccc23)s1,44,28,-328,16,-13,55*,-11,-13,-1,-2,16
COC(=O)c1nn(-c2ccc3c(c2)OCO3)cc1O,79*,48,-265,-9,10,72*,67*,64*,90*,91*,72*
COc1ccc(C(C)(O)c2nc(-c3ccccc3OC)cs2)cc1 (centres undefined),nt,nt,14,nt,nt,nt,nt,nt,nt,nt,nt
Cc1nc(C2COc3ccccc3O2)sc1C(=O)O (centres undefined),80*,84*,3,-14,6,88*,90*,91*,99*,97*,88*
O/C(=C\c1ccc2ccccc2n1)c1ccc(O)cc1O,92*,93*,28,-24,-34,91*,95*,96*,102*,92*,47
O=C(O)c1cccc(NC(=O)c2ccc3c(c2)C(=O)N(CC2CCCO2)C3=O)c1 (centres undefined),71*,50*,26,-6,0,83*,87*,85*,99*,74*,78*
CC1(C(=O)NS(=O)(=O)c2ccc3c(c2)CCO3)CCN1C(=O)CCC1CCCC1 (centres undefined),nt,nt,17,nt,nt,nt,nt,nt,nt,nt,nt
CC(=O)Nc1nc2cc3c(cc2s1)OCO3,56*,40,5,0,5,68*,44,53*,86*,83*,26
CCCCOc1ccc(-c2ncc(C(=O)O)c(C)n2)cc1,88*,80*,21,-1,2,86*,88*,87*,98*,48,64*
CCOc1ccc(S(=O)(=O)Nc2ccc(C(=O)N(CC)CC(=O)NCc3cccs3)cc2)cc1,nt,nt,15,nt,nt,nt,nt,nt,nt,nt,nt
COc1cccc(C2=NCCc3cc4c(cc32)OCO4)c1OC,-3,0,4,-3,5,-14,nt,nt,nt,nt,nt
O=C(NC(=S)Nc1ccc2c(c1)OCO2)c1ccccc1,-5,5,16,11,3,22,nt,nt,nt,nt,nt
O=C(CN1C(=O)C2(OCCCO2)c2ccccc21)NCc1ccccc1,52*,-4,5,3,3,-16,-8,-4,-8,4,1
O=C(Nc1ccc(C(=O)O)cc1)Nc1cccc2ccccc12,34,17,-74,5,-4,58*,38,34,65*,62*,34
COc1cc(C(O)c2nc(-c3ccc(C)c(C)c3)cs2)ccc1F (centres undefined),nt,nt,3,nt,nt,nt,nt,nt,nt,nt,nt
COc1ccc(C(=O)Nc2nnc(SCC(=O)Nc3ccc(NC(C)=O)cc3)s2)c(OC)c1,47,-4,-74,-2,3,22,nt,nt,nt,nt,nt
O=C(Nc1c(-c2ccc3c(c2)OCO3)[nH][nH]c1=O)c1cccc(C(F)(F)F)c1,nt,nt,36,nt,nt,nt,nt,nt,nt,nt,nt
COc1cc(OC)c(C2CC(=O)N3CN(c4ccccc4C)CSC3=C2C#N)cc1OC (centres undefined),27,12,nt,66*,-30,35,nt,nt,nt,nt,nt
CC1(C)CC(=O)C(CSC(=O)c2ccccc2)C(=O)C1,nt,nt,23,nt,nt,nt,nt,nt,nt,nt,nt
Cc1cc(C)c(-c2nc3ccccc3s2)[nH]1,4,59*,-326,0,8,19,81*,90*,99*,76*,70*
Cc1cc(N/C=C/C(=O)c2ccccc2)ccc1Br,80*,62*,-230,-8,9,67*,24,16,7,38,1
SMILES,SENP7 block,SENP8 block-1,SENP8 block-2,Apaf1 inhib,UBC13 inh,SENP6 inh,SENP8 confirm,SENP6 confirm,SENP7 confirm,Casp3 SENP sel,SENP luc ctr
Cc1ccccc1-c1nc2sc3c(c2c(=O)o1)CCC3,79*,83*,-54,17,-2,88*,9,8,53*,38,7
COc1ccc(NC(=O)Nc2ccc3c(c2)C(=O)N([C@H](C)CO)C[C@@H](C)[C@@H](CN(C)C(=O)C2CCCCC2)OCCCC[C@H](C)O3)cc1,nt,nt,8,nt,nt,nt,nt,nt,nt,nt,nt
C/C(=N\OC(=O)NC(C)C)c1sc(-c2ccc(Cl)cc2)nc1C,59*,11,-27,17,-3,35,53*,60*,84*,74*,51*
NC(=O)c1ccsc1NC(=O)c1ccc(S(=O)(=O)N2CCCC2)cc1,20,21,-24,12,4,30,nt,nt,nt,nt,nt
COc1cc(NC(=O)[C@H]2O[C@@H](n3ccc(N)nc3=O)[C@H](O)[C@@H]2O)cc(OC)c1OC,nt,nt,25,nt,nt,nt,nt,nt,nt,nt,nt
c1cc2nnnn2nc1N1CCCCCC1,0,-8,-1,-3,0,-11,nt,nt,nt,nt,nt
Cc1ccc(C(=O)O/N=C(\N)c2ccccn2)cc1C,98*,93*,19,-6,-2,98*,95*,95*,101*,96*,86*
COCCN(C(=O)CSc1nc2ccc(C)cc2[nH]1)c1c(N)n(Cc2ccccc2)c(=O)[nH]c1=O,0,5,0,0,1,6,nt,nt,nt,nt,nt
CCCCNc1c(-c2cccc(SC3CCCCC3)c2)nc2ccc(Cl)cn12,-5,-3,-484,20,2,-11,nt,nt,nt,nt,nt
Cc1ccc2nc(NC(=O)COC(=O)c3ccncc3)sc2c1,-4,0,24,7,-21,-21,nt,nt,nt,nt,nt
CCOC(=O)CC1(C)Oc2cc(Cl)ccc2N1S(=O)(=O)c1ccc(C)cc1 (centres undefined),nt,nt,20,nt,nt,nt,nt,nt,nt,nt,nt
COC(=O)c1ccc(COc2ccc(/C=N/Nc3cccc(C(=O)O)c3)cc2)cc1,2,7,-3,-8,-17,35,nt,nt,nt,nt,nt
